Assay results reported in ChEMBL document CHEMBL4477170, “Tricyclic Acylphloroglucinols from Hypericum lanceolatum and Regioselective Synthesis of Selancins A and B” (J Nat Prod, 2016).
Activity calls are given as the source filed them. The calls are words filed in the database; no cut-off is given here.

How the values were obtained:
HT-29 = experiment: Cytotoxicity against human HT-29 cells assessed as cell growth inhibition at 10 uM by XTT assay; type: functional, cell-based
Method in brief: (§1)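 Modified XTT assay on HT-29 colon and PC-3 prostate cancer cell lines, measuring growth inhibition; isolated compounds tested up to 10 μM.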

PC-3 = experiment: Cytotoxicity against human PC3 cells assessed as cell growth inhibition at 10 uM by XTT assay; type: functional, cell-based; method in brief: as §1

CC[C@H](C)C(=O)c1c(O)c2c(c3c1OC(C)(C)C=C3)OC(C)(C)[C@@H](O)C2=O
growth inhibition (GI) (HT-29): inactive | growth inhibition (GI) (PC-3): inactive

CC(C)C(=O)c1c(O)c2c(c3c1OC(C)(C)C=C3)OC(C)(C)[C@H](O)[C@@H]2O (relative stereo)
growth inhibition (GI) (HT-29): inactive | growth inhibition (GI) (PC-3): inactive

CC[C@H](C)C(=O)c1c(O)c2c(c3c1OC(C)(C)C=C3)OC(C)(C)[C@H](O)C2
growth inhibition (GI) (HT-29): inactive | growth inhibition (GI) (PC-3): inactive

CC(C)C(=O)c1c(O)c2c(c3c1OC(C)(C)C=C3)OC(C)(C)C=C2
growth inhibition (GI) (HT-29): inactive | growth inhibition (GI) (PC-3): inactive

CC(C)C(=O)c1c(O)c2c(c3c1OC(C)(C)C(O)C3)OC(C)(C)C=C2 (stereo not drawn)
growth inhibition (GI) (HT-29): inactive | growth inhibition (GI) (PC-3): inactive

CC(C)=CCC/C(C)=C/COc1cc(O)c2c(c1)C(=O)c1cc(C)cc(O)c1C2=O
growth inhibition (GI) (HT-29): inactive | growth inhibition (GI) (PC-3): inactive

CC(C)C(=O)c1c(O)c2c(c3c1OC(C)(C)C=C3)OC(C)(C)[C@@H](O)C2=O
growth inhibition (GI) (HT-29): inactive | growth inhibition (GI) (PC-3): inactive

CC[C@H](C)C(=O)c1c(O)c2c(c3c1OC(C)(C)C(O)C3)OC(C)(C)C=C2 (stereo partly drawn)
growth inhibition (GI) (HT-29): inactive | growth inhibition (GI) (PC-3): inactive

CC[C@H](C)C(=O)c1c(O)c2c(c3c1OC(C)(C)C=C3)OC(C)(C)C=C2
growth inhibition (GI) (HT-29): inactive | growth inhibition (GI) (PC-3): inactive
